In ChEMBL document CHEMBL4177541, “Identification of Pyridinium with Three Indole Moieties as an Antimicrobial Agent” (J Nat Prod, 2017):
In brackets after ≈: the same amount, converted by molar mass.

Legend:
Staphylococcus aureus = experiment: Antimicrobial activity against methicillin-sensitive Staphylococcus aureus incubated for 20 hrs by CLSI protocol based method; format: functional
Candida albicans = experiment: Antimicrobial activity against Candida albicans incubated for 24 hrs by CLSI protocol based method; format: functional
P388 = experiment: Cytotoxicity against mouse P388 cells assessed as reduction in cell viability by MTT assay; format: functional, cell-based
In short: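 P388 murine leukemia cells were maintained in DMEM with 10% FBS and penicillin-streptomycin. After compound exposure, MTT (15 μL of a 5.0 mg/mL solution) was added for 3 h. The supernatant was removed and formazan dissolved in DMSO. IC50 was derived.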

Escherichia coli = experiment: Antimicrobial activity against Escherichia coli W3110 incubated for 20 hrs by CLSI protocol based method; format: functional; details: W3110, 20 h
Bacillus cereus = experiment: Antimicrobial activity against Bacillus cereus incubated for 20 hrs by CLSI protocol based method; format: functional

Row | SMILES | MIC (Staphylococcus aureus) [µg/mL] | MIC (Candida albicans) [µg/mL] | IC50 (P388) [µM] | MIC (Escherichia coli) [µg/mL] | MIC (Bacillus cereus) [µg/mL]
1 | Brc1cc(Br)c[n+](CCc2c[nH]c3ccccc23)c1.[Br-] | > 100 | 100 | 76 | > 100 | > 100
2 | CC1(C)S[C@@H]2[C@H](NC(=O)[C@H](N)c3ccccc3)C(=O)N2[C@H]1C(=O)O [AMPICILLIN] | 0.5 (≈ 1.43 µM) | 100 (≈ 286 µM) |  | 4 (≈ 11.4 µM) | 0.063 (≈ 0.18 µM)
3 | [Br-].c1ccc2c(CC[n+]3cccc(-c4c[nH]c5ccccc45)c3)c[nH]c2c1 | 50 | 100 | 50 | > 100 | 25
4 | [Br-].c1cc[n+](CCc2c[nH]c3ccccc23)cc1 | > 100 | 100 | 53 | > 100 | > 100
5 | [Br-].c1ccc2c(CC[n+]3cc(-c4c[nH]c5ccccc45)cc(-c4c[nH]c5ccccc45)c3)c[nH]c2c1 | 1.56 | 12.5 | 1 | > 100 | 0.78
